Data taken from ChEMBL document CHEMBL3580604, “Flavonoids from Matteuccia struthiopteris and Their Anti-influenza Virus (H1N1) Activity” (J Nat Prod, 2015).
Activity calls are given as the source filed them. The calls are words filed in the database; no cut-off is given here.

Tests used:
[1] = target: Neuraminidase (Influenza A virus) (UniProt B4URF0); assay: Inhibition of Influenza A virus A/PR/8/34 (H1N1) neuraminidase activity measured in infected MDCK cells using MUNANA as substrate assessed as fluorescence intensity after 48 hrs; assay type: cell-based; conditions: Influenza A virus (A/Puerto Rico/8/1934(H1N1))
Chain of Neuraminidase (Influenza A virus) (B4URF0 as listed by the source): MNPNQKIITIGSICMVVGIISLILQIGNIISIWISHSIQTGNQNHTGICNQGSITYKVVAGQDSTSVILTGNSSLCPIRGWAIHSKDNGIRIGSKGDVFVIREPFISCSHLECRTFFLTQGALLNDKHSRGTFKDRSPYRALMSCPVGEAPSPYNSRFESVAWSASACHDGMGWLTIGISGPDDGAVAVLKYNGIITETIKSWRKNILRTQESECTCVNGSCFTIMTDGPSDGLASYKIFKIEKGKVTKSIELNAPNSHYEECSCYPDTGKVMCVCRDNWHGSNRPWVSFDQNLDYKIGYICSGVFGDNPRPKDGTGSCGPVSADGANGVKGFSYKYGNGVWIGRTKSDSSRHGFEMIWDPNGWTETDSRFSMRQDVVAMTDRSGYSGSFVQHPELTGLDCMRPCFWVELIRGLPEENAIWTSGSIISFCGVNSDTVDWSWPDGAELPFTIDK
Summary of the method: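 MDCK cells (2 × 10^4/well) infected with A/PR/8/34 at MOI 0.01, with samples (0.7–166 μM, DMEM with 1% DMSO) added at the same time. After 1 h at 37 °C the cells were washed and fresh sample-containing DMEM added for 48 h. Supernatant NA activity was read with MUNANA for 45 min at 37 °C (ex 355/em 485 nm). Triplicate runs; EC50 by linear extrapolation; ribavirin 0.8–200 μM control.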

MDCK = assay: Cytotoxicity against MDCK cells assessed as cell viability after 72 hrs by MTT assay; assay type: cell-based, Canis lupus familiaris; conditions: dog
[2] = Selectivity index, ratio of cytotoxicity for MDCK cells to EC50 for Influenza A virus A/PR/8/34 (H1N1) neuraminidase activity; assay type: toxicity, cell-based; conditions: dog, read-out: Selectivity Index
Summary of the method: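 SI calculated as CC50/EC50, with CC50 from the 72 h MDCK AlamarBlue assay and EC50 from the MUNANA neuraminidase assay on supernatants of PR8-infected MDCK cells at 48 h.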

For COC(=O)C1(O)CC(C)OC1O[C@H]1[C@H](Oc2c(-c3ccc(O)cc3)oc3cc(O[C@@H]4O[C@@H](C)[C@H](O)[C@@H](O)[C@H]4O)cc(O)c3c2=O)O[C@@H](C)[C@H](O)[C@H]1O (stereo partly drawn), the inhibition [1] was “inactive” and the Activity (MDCK) was “Non-toxic”.
In the case of CC(=O)O[C@@H]1[C@@H](O)[C@@H](O[C@@H]2O[C@H](CO)[C@@H](O)[C@H](O)[C@H]2O)[C@H](Oc2c(-c3ccc(O)cc3)oc3cc(O[C@@H]4O[C@@H](C)[C@H](O)[C@@H](O)[C@H]4O)cc(O)c3c2=O)O[C@H]1C, the inhibition [1] is reported as “inactive” and the Activity (MDCK) is reported as “Non-toxic”.
For C[C@@H]1O[C@@H](Oc2cc(O)c3c(=O)c(O[C@@H]4O[C@@H](C)[C@H](O)[C@@H](O)[C@H]4O[C@@H]4O[C@@H](C)[C@H](O)[C@@H](O)[C@H]4O)c(-c4ccc(O)cc4)oc3c2)[C@H](O)[C@H](O)[C@H]1O, the inhibition [1] was “inactive” and the Activity (MDCK) was “Non-toxic”.
In the case of C[C@@H]1O[C@@H](Oc2cc(O)c3c(=O)c(O[C@@H]4O[C@@H](C)[C@H](O)[C@@H](O)[C@H]4O[C@@H]4O[C@H](CO)[C@@H](O)[C@@H](O)[C@H]4O)c(-c4ccc(O)cc4)oc3c2)[C@H](O)[C@H](O)[C@H]1O, the inhibition [1] is reported as “inactive” and the Activity (MDCK) is reported as “Non-toxic”.
For O=c1c(O[C@@H]2O[C@H](CO)[C@@H](O)[C@H](O)[C@H]2O)c(-c2ccc(O)cc2)oc2cc(O)cc(O)c12 [ASTRAGALIN], the selectivity ratio [2] was 12.4 and the Activity (MDCK) was “Non-toxic”.
For COc1c(O)cc([C@@H]2CC(=O)c3c(O)c(C)c(O[C@@H]4O[C@H](CO)[C@@H](O)[C@H](O)[C@H]4O)c(C)c3O2)cc1O, the selectivity ratio [2] was 34.4 and the Activity (MDCK) was “Non-toxic”.
In the case of COC(=O)C(C)OC(O[C@H]1[C@H](Oc2c(-c3ccc(O)cc3)oc3cc(O[C@@H]4O[C@@H](C)[C@H](O)[C@@H](O)[C@H]4O)cc(O)c3c2=O)O[C@@H](C)[C@H](O)[C@H]1O)C(O)C(=O)OC (stereo partly drawn), the inhibition [1] is reported as “inactive” and the Activity (MDCK) is reported as “Non-toxic”.
For COc1c(O)cc(C2CC(=O)c3c(O)c(C)c(O)c(C)c3O2)cc1O (stereo not drawn), the selectivity ratio [2] was 3.1 and the Activity (MDCK) was “Non-toxic”.
In the case of CC(=O)O[C@@H]1[C@@H](O)[C@@H](O[C@@H]2O[C@H](CO)[C@@H](O)[C@@H](O)[C@H]2O)[C@H](Oc2c(-c3ccc(O)cc3)oc3cc(O[C@@H]4O[C@@H](C)[C@H](O)[C@@H](O)[C@H]4O)cc(O)c3c2=O)O[C@H]1C, the inhibition [1] is reported as “inactive” and the Activity (MDCK) is reported as “Non-toxic”.
